Series [1] deals with Plasmodium falciparum. As to the kind of experiment: Antimalarial activity against Plasmodium falciparum K1 assessed as [3H]hypoxanthine incorporation by scintillation counting. Type of series: functional, organism-based.
Series [2] has as its system Plasmodium falciparum. As to the kind of experiment: Antimalarial activity against drug-sensitive Plasmodium falciparum 3D7 assessed as [3H]hypoxanthine incorporation by scintillation counting. The format is functional, organism-based.
Series [3] is described as follows: Selectivity index, ratio of CC50 for human MCF7 cells to IC50 for chloroquine-resistant Plasmodium falciparum FcB1. The format is functional. The gist of the method:
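XTT 0.5 mg/mL added for 180 min, formazan read at 450 nm, value taken from dose–response curves, two experiments in triplicate. This CC50 is divided by the FcB1 IC50 to give the index.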

Series [4] in a line: Cytotoxicity against human MCF7 cells after 48 hrs by MTT assay. The format is cell-based.
The subject of series [5] is Plasmodium falciparum. Put plainly: Antimalarial activity against chloroquine-resistant Plasmodium falciparum FcB1 assessed as [3H]hypoxanthine incorporation after 48 hrs by beta-counter. Type of series: functional, organism-based. As to conditions: FcB1/Columbia. In outline:
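Primary assay (Toulouse) on FcB1 cultured in RPMI with 25 mM HEPES and 10% human serum, O RBCs. Serial dilutions in triplicate, 2% parasitaemia, 2% haematocrit, 48 h at 37 °C, 5% CO2. [3H]-hypoxanthine added at 24 h, freeze-thaw harvest, β-counting. IC50 by linear regression on the linear segment of the semilog inhibition curve. Three independent repeats.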

Series [6] deals with Plasmodium falciparum. Put plainly: Resistance index, ratio of IC50 for chloroquine-resistant Plasmodium falciparum K1 to IC50 for drug-sensitive Plasmodium falciparum 3D7. The format is functional.
In series [7] the test system is Plasmodium falciparum. As to the kind of experiment: Resistance index, ratio of IC50 for chloroquine-resistant Plasmodium falciparum FcB1 to IC50 for drug-sensitive Plasmodium falciparum 3D7. Type of series: functional.

The values below come from ChEMBL document CHEMBL1156797, “Synthesis and antiplasmodial activity of new indolone N-oxide derivatives” (J Med Chem, 2010).

The IC50 is the concentration needed to halve the response being measured. For orientation: CC50 means the concentration at which the toxic effect on the cells reaches its halfway point. For the compound `O=C1C(c2ccc(Oc3ccccc3)cc2)=[N+]([O-])c2ccccc21`, the IC50 in series [1] was 60 nM; in series [2], 148 nM; in series [5], 264 nM. The “Ratio CC50/IC50” value in series [3] is listed as 42. The same compound showed a CC50 at 48 h in series [4] of 11100 nM. Also, the figures for the “Ratio IC50” value in series [6] and in series [7] were 0.4 and 1.8, respectively.
Regarding `COc1ccc2c(c1)C(=O)C(c1ccccc1)=[N+]2[O-]`, the “Ratio CC50/IC50” value in series [3] amounted to 73. In series [4], this compound yielded a CC50 at 48 h of 13400 nM. The IC50 in series [5] came to 184 nM.
Regarding `O=C1C(c2ccc(C(F)(F)F)cc2)=[N+]([O-])c2ccccc21`, the “Ratio CC50/IC50” value in series [3] was 29. This compound gave a CC50 at 48 h in series [4] of 34300 nM. Further, the IC50 in series [5] stood at 1170 nM.
With `CCCC1=[N+]([O-])c2ccccc2C1=O`, in series [3], the “Ratio CC50/IC50” value is reported as 2. For the same compound, in series [4], the CC50 at 48 h is 26400 nM. Besides, the IC50 in series [5] is 12200 nM.
In the case of `O=C1C(c2ccc(Oc3ccccc3)cc2)=[N+]([O-])c2cc3c(cc21)OCO3`, the IC50 in series [1] was found to be 138 nM; in series [2], 285 nM; in series [5], 165 nM. Further, the “Ratio CC50/IC50” value in series [3] is recorded as 74. This compound yielded a CC50 at 48 h in series [4] of 12200 nM. Further, the “Ratio IC50” value in series [6] is recorded as 0.5; in series [7] it was 0.6.
Take `O=C1C(c2ccc(CO)cc2)=[N+]([O-])c2ccccc21`: the “Ratio CC50/IC50” value in series [3] is on record as 10. In series [4], this compound returned a 50% cytotoxic concentration (CC50) at 48 h of 39500 nM. Further, in series [5], the IC50 amounted to 3950 nM.
Taken in the same sequence, the figures for `COc1ccc2c(c1)[N+]([O-])=C(c1ccc(Cl)cc1)C2=O` were 69, 10400 nM and 150 nM.
The matching figures for `CCN(CC)c1ccc(C2=[N+]([O-])c3ccc(OC)cc3C2=O)cc1`: 134, 17600 nM and 131 nM.
Taken in the same sequence, the figures for `O=C1C(c2ccc(Oc3ccccc3)cc2)=[N+]([O-])c2cc(OCc3ccccc3)ccc21` were 3.2, 2200 nM and 665 nM.
For `COc1ccc2c(c1)C(=O)C(c1ccc(-c3ccc(Cl)cc3)cc1)=[N+]2[O-]`, the “Ratio CC50/IC50” value in series [3] came out at 19. This compound had a 50% cytotoxic concentration (CC50) at 48 h in series [4] of 12100 nM. The IC50 in series [5] worked out at 630 nM.
Taken in the same sequence, the figures for `COC(=O)c1ccc2c(c1)[N+]([O-])=C(c1ccc(OC)cc1)C2=O` were 194.9, 40200 nM and 206 nM.
As for `O=C1C(c2ccccc2)=[N+]([O-])c2cc3c(cc21)OCO3`, in series [5], the IC50 was 12700 nM.
`O=C1C(c2ccc(Cl)c(Cl)c2)=[N+]([O-])c2cc3c(cc21)OCO3`: in series [3], the “Ratio CC50/IC50” value was found to be 38.1. Further, the 50% cytotoxic concentration (CC50) at 48 h in series [4] was 7400 nM. Besides, the IC50 in series [5] is 195 nM.
Taken in the same sequence, the figures for `COc1ccc(C2=[N+]([O-])c3cc(Cl)ccc3C2=O)cc1` were 116.5, 22200 nM and 191 nM.
Turning to `COc1ccc(C2=[N+]([O-])c3cc(C)ccc3C2=O)cc1`, the “Ratio CC50/IC50” value in series [3] worked out at 75. The CC50 at 48 h in series [4] stood at 14900 nM. In series [5], the IC50 was 198 nM.
Take `COc1ccc(C2=[N+]([O-])c3ccc(OC)cc3C2=O)c(C)c1`: the “Ratio CC50/IC50” value in series [3] came out at 0.3. In series [4], this compound showed a CC50 at 48 h of 300 nM. For the same compound, the IC50 in series [5] was 1040 nM.
Consider `COc1ccc2c(c1)C(=O)C(c1ccsc1)=[N+]2[O-]`, for which, in series [3], the “Ratio CC50/IC50” value stood at 45.5. The compound further had a CC50 at 48 h in series [4] of 12300 nM. For the same compound, the IC50 in series [5] was found to be 270 nM.
Turning to `COc1ccc2c(c1)C(=O)C(c1ccc(OC)c(C)c1)=[N+]2[O-]`, the “Ratio CC50/IC50” value in series [3] is listed as >764. For the same compound, in series [4], the cytotoxic concentration (CC50) at 48 h was > 33600 nM. In addition, the IC50 in series [5] worked out at 44 nM.
For `COc1ccc2c(c1)C(=O)C(c1ccc(C(C)(C)C)cc1)=[N+]2[O-]`, the “Ratio CC50/IC50” value in series [3] worked out at 53.9. This compound showed a CC50 at 48 h in series [4] of 11000 nM. In addition, the IC50 in series [5] came to 204 nM.
For `COc1ccc2cc(C3=[N+]([O-])c4cc(OCc5ccccc5)ccc4C3=O)ccc2c1`, the IC50 in series [5] was determined as 730 nM.
For `O=C1C(c2ccc(Cl)c(C(F)(F)F)c2)=[N+]([O-])c2ccccc21`, the “Ratio CC50/IC50” value in series [3] amounted to 1.9. The compound further yielded a CC50 at 48 h in series [4] of 2000 nM. The IC50 in series [5] was 1040 nM.
The matching figures for `Cc1ccc(C2=[N+]([O-])c3ccccc3C2=O)cc1`: 8.5, 15000 nM and 1770 nM.
In the case of `COc1ccc2c(c1)C(=O)C(c1cc(OC)c3ccccc3c1)=[N+]2[O-]`, the “Ratio CC50/IC50” value in series [3] is given as 107. For the same compound, half-maximal cytotoxicity in series [4] (CC50 at 48 h) was put at 14400 nM. In addition, the IC50 in series [5] turned out to be 135 nM.
